Measurements from ChEMBL document CHEMBL1833943, “Synthesis and structure-activity relationships of varied ether linker analogues of the antitubercular drug (6S)-2-nitro-6-{[4-(trifluoromethoxy)benzyl]oxy}-6,7-dihydro-5h-imidazo[2,1-b][1,3]oxazine (PA-824)” (J Med Chem, 2011).
Converted amounts (≈) assume the structure as drawn.

Legend:
[1] = Metabolic stability in human liver microsomes at 1 uM measured as compound remaining after 1 hr by LC/MS/MS analysis; format: ADME, Microsome; conditions: read-out: Stability
[2] = tested on: Mycobacterium tuberculosis; experiment: Antituberculosis activity against Mycobacterium tuberculosis H37Rv under anaerobic conditions by fluorescence based low-oxygen-recovery assay; format: functional
[3] = tested on: Mycobacterium tuberculosis; experiment: Antituberculosis activity against Mycobacterium tuberculosis H37Rv under aerobic conditions by microplate alamar blue assay; format: functional
[4] = Metabolic stability in CD1 mouse liver microsomes at 1 uM measured as compound remaining after 1 hr by LC/MS/MS analysis; format: ADME, Microsome; conditions: read-out: Stability
[5] = tested on: Mycobacterium tuberculosis; experiment: Antituberculosis activity against Mycobacterium tuberculosis H37Rv infected in BALB/c mouse acute infection model assessed as fold reduction in bacterial CFU in lungs at 100 mg/kg, po administered for 5 days a week for 3 weeks beginning on day 11 postinfection relative to PA-824; format: functional
Procedure, shortened: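 Mice with acute M. tb infection dosed orally at 100 mg/kg daily, 5 days each week, standard 3 week assay. Lung CFUs counted. Value is the fold CFU decrease for the compound divided by the fold CFU decrease for the internal reference standard run in the same experiment.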

[6] = Aqueous solubility of the compound in water at pH 7 by HPLC analysis; format: physicochemical
Procedure, shortened: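 Solubility measured in water at pH 7 and 20 °C, quantified by HPLC.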

[7] = Aqueous solubility of the compound in 0.1 M hydrochloric acid at pH 1 by HPLC analysis; format: physicochemical
[8] = Metabolic stability in human liver microsomes at 1 uM measured as compound remaining after 45 mins by LC/MS/MS analysis; format: ADME, Microsome; conditions: read-out: Stability
Mus musculus = experiment: Toxicity in Mycobacterium tuberculosis H37Rv infected BALB/c mouse at 100 mg/kg, po administered for 5 days a week for 3 weeks beginning on day 11 postinfection; format: organism-based; parameters: dose 100 mg/kg, route oral; conditions: in vivo
[9] = tested on: Mycobacterium tuberculosis; experiment: Antituberculosis activity against Mycobacterium tuberculosis H37Rv infected in BALB/c mouse chronic infection model assessed as fold reduction in bacterial CFU in lungs at 100 mg/kg, po administered for 5 days a week for 3 weeks beginning on day 70 postinfection relative to OPC-67683; format: functional
Procedure, shortened: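 Chronic M. tb infection model with dosing starting ~70 days post infection, once bacteria are in a plateau phase of growth. Oral 100 mg/kg daily, 5 days/week, 3 weeks. Lung CFUs counted. Value is the fold CFU reduction for the compound relative to the fold reduction for the reference agent.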

## O=[N+]([O-])c1cn2c(n1)OC[C@@H](OCC#Cc1ccc(-c3ccc(OC(F)(F)F)cc3)nc1)C2
[1]
  remaining at 1 h, 1 µM: 93%
[2]
  MIC: 0.52 µM (≈ 0.239 µg/mL)
[3]
  MIC: 0.09 µM (≈ 0.0414 µg/mL)
[4]
  remaining at 1 h, 1 µM: 90%
[5]
  fold change (FC): 1
[6]
  solubility: 0.72 µg/mL (≈ 1.56 µM)
[7]
  solubility: 4 µg/mL (≈ 8.69 µM)

## C[C@@H](O[C@@H]1COc2nc([N+](=O)[O-])cn2C1)c1ccc(OC(F)(F)F)cc1
[8]
  remaining at 0.75 h, 1 µM: 60%

## C[C@H](O[C@@H]1COc2nc([N+](=O)[O-])cn2C1)c1ccc(OC(F)(F)F)cc1
[8]
  remaining at 0.75 h, 1 µM: 73%

## CC(O[C@@H]1COc2nc([N+](=O)[O-])cn2C1)c1ccc(-c2ccc(OC(F)(F)F)cc2)cc1 (some centres not stated)
[1]
  remaining at 1 h, 1 µM: 100%
[2]
  MIC: 1.5 µM (≈ 0.674 µg/mL)
[3]
  MIC: 0.19 µM (≈ 0.0854 µg/mL)
[4]
  remaining at 1 h, 1 µM: 92%
Mus musculus
  Activity: Toxic
[6]
  solubility: 0.84 µg/mL (≈ 1.87 µM)

## O=[N+]([O-])c1cn2c(n1)OC[C@@H](OCc1ccc(OC(F)(F)F)cc1)C2 [PRETOMANID]
[9]
  fold change (FC): 0.14
[8]
  remaining at 0.75 h, 1 µM: 93%
